Bioassay records: PubChem BioAssay, several laboratories
Shown are actives, neighbours in structure and some others; about 1.8% of the full set was active somewhere.
TDP2 absorb = TDP2 (human) inhibition, absorbance primary screen | O95551 | recombinant TDP2, T5PNP hydrolysis, p-nitrophenol absorbance 415 nm | inhibition, % at 12.8 µM | hit rate 0.34% among 370,000;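 active = inhibition above the mean of all tested compounds plus 3 SD, set per campaign, cut at about 25% in these data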;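 note: 0% = DMSO with enzyme and 100% = buffer with substrate but no TDP2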
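Assay system: Recombinant human TDP2 | Quantity: 120 nM TDP2 per well | Incubation: 2 h at 37 °C | Signal: Epi absorbance | Evaluation: Percent inhibition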
PAD4 FP inh = PAD4 (human) enzyme inhibition | Q9UM07 | inhibition, % at 6.36 µM | hit rate 0.41% among 330,000 | recombinant PAD4, RCA probe fluorescence polarization;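 active = percent inhibition above a cutoff equal to the mean of all tested compounds plus 3 SD, cut at about 15% in these data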;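 note: 0% = PAD4 with RCA probe and DMSO and 100% = probe without PAD4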
Target sequence (Q9UM07 whole entry, looked up): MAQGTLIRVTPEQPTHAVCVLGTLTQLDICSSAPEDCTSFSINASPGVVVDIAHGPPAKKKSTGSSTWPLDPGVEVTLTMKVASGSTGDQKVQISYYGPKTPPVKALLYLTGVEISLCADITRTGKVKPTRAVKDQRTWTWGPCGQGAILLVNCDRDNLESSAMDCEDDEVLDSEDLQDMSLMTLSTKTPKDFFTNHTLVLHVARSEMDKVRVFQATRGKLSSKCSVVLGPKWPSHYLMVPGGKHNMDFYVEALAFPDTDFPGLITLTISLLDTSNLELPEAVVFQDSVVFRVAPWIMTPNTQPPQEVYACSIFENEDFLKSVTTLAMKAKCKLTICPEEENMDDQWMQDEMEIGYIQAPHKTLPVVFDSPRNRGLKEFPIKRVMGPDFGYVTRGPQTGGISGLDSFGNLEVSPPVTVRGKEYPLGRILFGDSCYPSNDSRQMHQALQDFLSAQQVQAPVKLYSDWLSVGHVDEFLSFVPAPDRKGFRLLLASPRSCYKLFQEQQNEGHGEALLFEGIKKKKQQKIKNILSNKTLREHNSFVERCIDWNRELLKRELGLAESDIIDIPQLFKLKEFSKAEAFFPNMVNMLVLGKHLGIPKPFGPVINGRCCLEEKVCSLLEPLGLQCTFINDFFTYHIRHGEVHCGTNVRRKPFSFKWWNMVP
GSTO1 counter = blocks human GSTO1 in RBBP9 counter-screen; P78417; recombinant GSTO1, activity-based probe fluorescence polarization; inhibition, % at 5.96 µM; hit rate 1.1% among 300,000; AID 1974;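 active = inhibition above the campaign mean inhibition plus 3 SD, cut at about 35% in these data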;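 note: 0% = GSTO1-1 with DMSO and 100% = wells lacking GSTO1-1 enzyme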
Apaf1 inhib = blocks human Apaf-1 apoptosome activity | O14727 | reconstituted apoptosome caspase-3 activity, DEVD-Rh110 fluorescence | inhibition, % at 20 µM | hit rate 0.71% among 330,000 | AID 489030; active = inhibition of at least 40% at 20 µM;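 note: plate controls were DMSO wells for no effect and DEVD-CHO caspase inhibitor wells for full effect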
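System: Apoptosome proteins | Medium: Hepes pH 7.5 with detergent and BSA | Also added: Cytochrome c trigger plus (Z-DEVD)2-Rh110 caspase-3 substrate | Incubation: 30 min compound preincubation, 50 min activation, room temperature | Detection: Rhodamine 110 fluorescence at Ex 480/Em 540 nm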
CTSL1 counter = blocks F. hepatica cathepsin L1 in PFM18AAP counter-screen; AID 1906; hit rate 0.49% among 300,000; recombinant F. hepatica cathepsin L1, Z-Leu-Arg-MCA fluorescence; inhibition, % at 5.96 µM;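 active = inhibition above the mean of all tested compounds plus 3 SD, set per screening campaign, cut at about 17% in these data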;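 note: 0% = plate median of test compound wells and 100% = 1 µM Z-Phe-Ala-diazomethylketone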
Numbers without * were called inactive; x = no result shown.

SMILES | TDP2 absorb | PAD4 FP inh | GSTO1 counter | Apaf1 inhib | CTSL1 counter
C#CCOCCOCCOCCNc1nc(N2CCN(C(=O)CCCCCCCCCCNC(=O)[C@H]([C@@H](C)CC)n3cc(CCCCN=C(N)N)nn3)CC2)nc(N2CCN(C(=O)CCCCCCCCCCNC(=O)[C@H](CCCCN)n3cc(C[C@@H](C)CC)nn3)CC2)n1 | x | -22.1 | -12.7 | 55.5* | 1.0
C[C@@H]1CCN(C2CC2)S(=O)(=O)c2ccc(N3CCC[C@H]3C)cc2O1 | 1.3 | x | x | x | x
CC1=Nc2ccccc2/C1=C/c1nc(-c2ccc(C)s2)oc1O | -6.6 | 5.7 | 3.9 | 7.6 | 25.5*
COC(=O)CN(C#N)c1nc(C)cc(C)n1 | 1.8 | -4.6 | 4.5 | -3.8 | 8.0
CC(=O)Oc1ccc(/C=C2\N=C(C3CCCCC3)OC2=O)cc1 | -0.1 | -1.1 | -3.5 | -3.4 | 23.1*
Cc1ccc2nc(Cl)c3nnnn3c2c1 | x | 21.7* | -14.4 | -5.2 | 3.8
O=c1cc(/N=C/c2coc3c(ccc4ccccc43)c2=O)[nH]c(=S)[nH]1 | -6.8 | -1.3 | 41.5* | 8.2 | 6.1
CC(C)CNC(=O)OCc1cn(Cc2c(F)cccc2F)nn1 | 1.0 | x | x | x | x
Cc1nn(CCC(=O)NNC(=O)NCc2ccccc2)c(C)c1[N+](=O)[O-] | -2.0 | x | x | x | x
COc1ccc(NC(=O)C(OC(=O)c2cnc(C)cn2)c2ccccc2)cc1Cl (stereo not given) | 1.0 | -6.8 | 0.1 | 12.5 | -32.7
CC(=NN1CCN(c2ccccn2)CC1)c1ccccc1O | -6.6 | x | x | x | x
COc1ccc(OC)c(N/C(C)=C/C(=O)c2ccccc2)c1 | -1.8 | -6.7 | -2.1 | 2.1 | 3.4
CCOC(=O)CN(C#N)c1nc(C)cc(C)n1 | -0.3 | 0.3 | 6.7 | -0.6 | 19.5*
CCOc1cc(C)c(S(=O)(=O)NC2CC(C)(C)NC(C)(C)C2)cc1C | 10.9 | -2.7 | 36.5* | -1.4 | 1.8
N#Cc1c(N)n(CCOC(=O)c2cccc([N+](=O)[O-])c2)c2nc3ccccc3nc12 | -17.6 | 1.3 | 19.7 | 17.0 | 0.0
O=C1C2=C(c3ccccc31)[N+](=O)C1CCCCC1N2[O-] (stereo not given) | 25.4* | -6.5 | 28.3 | 54.5* | -3.7
COc1ccc(CC(=O)N/N=C(\C)CC(=O)Nc2ccc(N(C)C)cc2)cc1 | -21.8 | 3.5 | 2.1 | 4.2 | -3.4
O=C1c2c(O)ccc(O)c2C(=O)c2c(NCCNCCO)ccc(NCCNCCO)c21 | 5.9 | -2.8 | 4.5 | 78.4* | 4.0
CC(=O)c1cccc(NC(=S)Nc2cccc3ccccc23)c1 | -3.6 | -3.4 | -0.4 | 81.4* | -1.1
CC1=Nc2ccccc2/C1=C\c1nc(-c2ccccc2)oc1O | 1.9 | -6.0 | -4.9 | 19.1 | 16.9*
O=C(/C=C(\Nc1cc(Cl)c(F)c(Cl)c1)c1ccccc1)c1ccccc1 | -0.1 | x | x | x | x
Cc1ccc(-n2c(SCC(=O)Nc3ccc(S(=O)(=O)Nc4nccs4)cc3)nnc2-c2cccs2)cc1 | -6.7 | x | x | x | x
CC(=O)Oc1oc(-c2ccccc2)nc1/C=N/c1ccccn1 | 5.6 | 1.1 | 0.1 | -14.0 | 26.0*
Cc1nc2c(-c3ccc(F)cc3)cnn2c(N)c1-c1ccccc1 | -17.2 | 0.1 | 7.2 | 26.5 | 19.2*
C#CCOCCOCCOCCNc1nc(N2CCN(C(=O)[C@H]([C@@H](C)CC)n3cc([C@@H](N)CC(C)C)nn3)CC2)nc(N2CCN(C(=O)[C@H]([C@@H](C)CC)n3cc([C@@H](N)CC(C)C)nn3)CC2)n1 | -3.2 | 2.6 | 7.6 | 9.6 | 24.8*
SMILES | TDP2 absorb | PAD4 FP inh | GSTO1 counter | Apaf1 inhib | CTSL1 counter
COCCNC(=O)c1c(N)[nH]c(C(=O)c2ccc(Br)cc2)c1-c1c(OC)ccc2ccccc12 | -2.2 | x | x | x | x
Cc1cc(N(CN2CCCC2=O)C(=O)c2ccc(OC(C)C)cc2)no1 | -0.8 | 2.3 | 17.5 | -4.3 | 19.4*
N#Cc1nc(COc2ccccc2F)oc1NCCCn1ccnc1 | -10.4 | -0.3 | 36.1* | 4.0 | 0.5
C#CCOCCOCCOCCNc1nc(N2CCN(C(=O)Cn3cc(CC(C)O)nn3)CC2)nc(N2CCN(C(=O)[C@H](CCCCN)n3cc(CCC(=O)O)nn3)CC2)n1 (stereo not given in full) | -2.9 | -3.9 | 4.5 | 4.9 | -3.3
COc1cccc(NC=C2C(=O)OC3(CCCCC3)OC2=O)c1 | 4.5 | -8.4 | -0.9 | 18.4 | 18.6*
COc1ccc(C2C(C(=O)N3CCOCC3)CC(=O)N2c2ccc(OC)cc2)cc1 (stereo not given) | 3.9 | x | x | x | x
Brc1ccc2nc(-c3ccc(CN4CCC5(CC4)CNc4ccccc45)cc3)c(-c3ccccc3)nc2c1 | 4.0 | x | x | x | x
COCC(=O)Nc1c(C(=O)Nc2ccc3c(c2)OCO3)oc2ccccc12 | -4.7 | 3.4 | 2.1 | 7.2 | 1.4
COc1ccc(S[C@]2(C(=O)N3CCCC3)CC(=O)N(C(=O)c3ccccc3)[C@@H]2c2ccc(OC)cc2)cc1 | -18.5 | x | x | x | x
CCN(CC(=O)Nc1c(F)cccc1F)C(=O)CNC(=O)c1ccc2ccccc2c1 | 3.9 | 0.3 | x | -0.8 | x
COc1ccc(-c2noc(CCC(=O)N3CCN(c4ccc(C(F)(F)F)cc4)CC3)n2)cc1 | -1.2 | -0.4 | x | 17.4 | x
C[C@]12CC[C@@H]3c4cc(O)c(O)cc4CC[C@H]3[C@@H]1CC[C@@H]2O | -1.1 | -0.8 | 42.4* | 10.1 | 3.6
O=C(Nc1ccc(O)cc1)C1CC=CCC1 (stereo not given) | -2.4 | 5.3 | 37.0* | -1.7 | 1.4
CN(Cc1ccc(Cl)cc1)C(=O)CCl | 4.7 | -2.1 | 86.4* | 8.5 | 16.3
NC(=O)c1nsc(C(=O)N(CC(=O)NC2CCCC2)c2cccc(C(F)(F)F)c2)c1N | 12.2 | -0.2 | 8.9 | 6.4 | 20.4*
CCN(CC)C(=O)CC(c1ccccc1)c1ccco1 (stereo not given) | -0.2 | -0.1 | -1.2 | -12.0 | 35.5*
CN(C)c1cccc(/C=C2\CC3(OC(=O)c4ccco4)CCCN2C3)c1 (stereo not given) | 4.4 | x | x | x | x
Nn1c(SCC(=O)Nc2cccc3ccccc23)nnc1-c1cc(-c2ccccc2)n[nH]1 | 1.5 | x | x | x | x
O=C(NCCCCC(NC(=O)c1ccccc1)C(=O)O)OCc1ccccc1 (stereo not given) | 2.4 | x | x | x | x
O=C(/C=C/c1ccco1)NCC1CCCO1 (stereo not given) | 6.9 | -0.1 | 25.8 | 6.9 | 33.8*
O=C(NCCN1CCOCC1)c1ccc2c(c1)N(Cc1ccccc1F)C(=O)CS2 | -4.0 | -3.3 | -2.3 | 6.4 | 27.1*
